Laboratory results as given in ChEMBL document CHEMBL2311304, “Design, synthesis and in vitro and in vivo antitumor activities of novel bivalent β-carbolines” (Eur J Med Chem, 2013).
pIC50: −log10 of the molar value.

Columns and labels:
SK-OV-3 = test: Cytotoxicity against human ovary adenocarcinoma SKOV3 cells assessed as reduction in optical density by MTT assay; format: functional, cell-based; conditions: SK-OV-3, Female gonad
Outline: (§1)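 Cells were cultured in RPMI-1640 with 10% (v/v) fetal calf serum, 100 µg ml-1 penicillin and 100 µg ml-1 streptomycin at 37 °C in humidified 5% CO2. Compounds were dissolved in DMSO, with final DMSO at 2% (v/v) or lower. MTT staining was used, with three replicate wells per point. IC50 is the concentration giving a 50% drop in optical density versus untreated cells.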

KB = test: Cytotoxicity against human epidermoid carcinoma of the nasopharynx KB cells assessed as reduction in optical density by MTT assay; format: functional, cell-based; outline: as §1
769-P = test: Cytotoxicity against human renal carcinoma 769-P cells assessed as reduction in optical density by MTT assay; format: functional, cell-based; outline: as §1
A-375 = test: Cytotoxicity against human malignant melanoma A375 cells assessed as reduction in optical density by MTT assay; format: functional, cell-based; outline: as §1
BGC-823 = test: Cytotoxicity against human gastric carcinoma BGC823 cells assessed as reduction in optical density by MTT assay; format: functional, cell-based; outline: as §1
[1] = Antitumor activity in mouse Lewis lung cancer cells inoculated mouse assessed as tumor inhibition rate at one fifth of LD50 concentration once a day for consecutive 7 days by ip; format: functional, Cancer cell lines; design: scale not given: the % may be the effect or the level left
Outline: (§2)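 Each tumour line was first grown in mice for 7 days, then harvested. Viable cells (2 × 10^6 per mouse) were injected s.c. into the armpit. Dosing began 24 h later: i.p., about one fifth of LD50, daily for 7 days, 10 female mice per group. […] Body weight was recorded every 3 days. Tumours were excised and weighed on day 21 to give inhibition rate.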

CT26 = test: Antitumor activity in mouse CT26 colon cancer cells inoculated mouse assessed as tumor inhibition rate at one fifth of LD50 concentration once a day for consecutive 7 days by ip; format: functional; design: scale not given: the % may be the effect or the level left; outline: as §2
Mus musculus [2] = test: Toxicity in C57BL/6 mouse assessed as maximum weight loss at 40 mg/kg, ip; format: organism-based; design: dose 40 mg/kg, route intraperitoneal; conditions: in vivo
Outline: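 Tumor-bearing mice, 10 females per group, were inoculated s.c. in the armpit with 2 × 10^6 viable tumor cells. Compound was given i.p. once daily for 7 consecutive days, starting 24 h after inoculation. […] Body weight was recorded every 3 days until sacrifice on day 21.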

Mus musculus [3] = test: Toxicity in C57BL/6 mouse assessed as liver damage at 1 to 500 mg/kg, ip for 14 days; format: organism-based; design: dose 1-500 mg/kg, route intraperitoneal; conditions: in vivo, 336 h
Outline: (§3)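 Healthy C57BL/6 mice (9–12 weeks, 18–22 g) were fasted overnight with free access to water. Each received a single i.p. dose of 1.0–500 mg kg-1 in 0.5% CMC-Na, 10 mice per group (5 male, 5 female). Mice were watched continuously for 2 h, intermittently to 24 h, then occasionally to 14 days for tremor, twitch, jumping and supination. At day 14 they were killed and heart, liver and kidneys were examined macroscopically.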

Mus musculus [4] = test: Toxicity in C57BL/6 mouse assessed as kidney damage at 1 to 500 mg/kg, ip for 14 days; format: organism-based; design: dose 1-500 mg/kg, route intraperitoneal; conditions: in vivo, 336 h; outline: as §3
Mus musculus [5] = test: Toxicity in C57BL/6 mouse assessed as heart damage at 1 to 500 mg/kg, ip for 14 days; format: organism-based; design: dose 1-500 mg/kg, route intraperitoneal; conditions: in vivo, 336 h; outline: as §3
Mus musculus [6] = test: Neurotoxicity in C57BL/6 mouse at 1 to 500 mg/kg, ip for 14 days; format: toxicity, organism-based; design: dose 1-500 mg/kg, route intraperitoneal; conditions: in vivo, 336 h; outline: as §3
H22 = test: Antitumor activity in mouse H22 liver cancer cells inoculated mouse assessed as tumor inhibition rate at one fifth of LD50 concentration once a day for consecutive 7 days by ip; format: functional; design: scale not given: the % may be the effect or the level left; outline: as §2
B16 = test: Antitumor activity in mouse B16 melanoma cell lines cells inoculated mouse assessed as tumor inhibition rate at one fifth of LD50 concentration once a day for consecutive 7 days by ip; format: functional; design: scale not given: the % may be the effect or the level left; outline: as §2
[7] = Antitumor activity in mouse Sarcoma 180 cells inoculated mouse assessed as tumor inhibition rate at one fifth of LD50 concentration once a day for consecutive 7 days by ip; format: functional; design: scale not given: the % may be the effect or the level left; outline: as §2

| Structure (SMILES) | pIC50 (SK-OV-3) | pIC50 (KB) | pIC50 (769-P) | pIC50 (A-375) | pIC50 (BGC-823) | Activity [1] | Activity (CT26) | Activity (Mus musculus [2]) | Activity (Mus musculus [3]) | Activity (Mus musculus [4]) | Activity (Mus musculus [5]) | Activity (Mus musculus [6]) | Activity (H22) | Activity (B16) | Activity [7] |
| --- | --- | --- | --- | --- | --- | --- | --- | --- | --- | --- | --- | --- | --- | --- | --- |
| c1cncc(-c2nccc3c4ccccc4n(CCCCn4c5ccccc5c5ccnc(-c6cccnc6)c54)c23)c1 | 4.43 | < 3.70 | < 3.70 | 4.07 | < 3.70 |  |  |  |  |  |  |  |  |  |  |
| CCOC(=O)c1cc2c3ccccc3n(CCCCCn3c4ccccc4c4cc(C(=O)OCC)nc(-c5cccnc5)c43)c2c(-c2cccnc2)n1 | < 3.70 | 4.80 | 3.88 | 4.89 | 4.62 |  |  |  |  |  |  |  |  |  |  |
| CCOC(=O)c1cc2c3ccccc3n(CCCCCCn3c4ccccc4c4cc(C(=O)OCC)nc(-c5cccnc5)c43)c2c(-c2cccnc2)n1 | 4.17 | < 3.70 | < 3.70 | < 3.70 | < 3.70 |  |  |  |  |  |  |  |  |  |  |
| c1ccc2c(c1)c1ccncc1n2CCCCn1c2ccccc2c2ccncc21 | < 3.70 | < 3.70 |  | < 3.70 | 4.22 | 34.2% | 39.7% | 14.5% | Non-toxic | Non-toxic | Non-toxic | Non-toxic |  |  |  |
| c1ccc2c(c1)c1ccncc1n2CCCCCCCn1c2ccccc2c2ccncc21 | < 3.70 | < 3.70 | 4.28 | < 3.70 | < 3.70 |  |  |  |  |  |  |  |  |  |  |
| c1ccc2c(c1)c1ccncc1n2CCCCCCCCn1c2ccccc2c2ccncc21 | 4.47 | < 3.70 | < 3.70 | < 3.70 | < 3.70 |  |  |  |  |  |  |  |  |  |  |
| Brc1ccc2c(c1)c1ccncc1n2CCCCn1c2ccc(Br)cc2c2ccncc21 | 5.05 | < 3.70 | 5.51 | < 3.70 | < 3.70 |  |  |  |  |  |  |  |  |  |  |
| Brc1cccc2c3ccncc3n(CCCCCCn3c4cnccc4c4cccc(Br)c43)c12 | < 3.70 | < 3.70 | < 3.70 | < 3.70 | < 3.70 |  |  |  |  |  |  |  |  |  |  |
| Cc1nccc2c3ccccc3n(CCCn3c4ccccc4c4ccnc(C)c43)c12 | 4.58 | 3.80 | 3.84 | 4.16 | < 3.70 |  |  |  |  |  |  |  |  |  |  |
| Cc1nccc2c3ccccc3n(CCCCn3c4ccccc4c4ccnc(C)c43)c12 | 5.32 | 5.19 | 5.19 | 4.88 | 4.65 | 40.4% | 50.8% | 21.5% | Non-toxic | Non-toxic | Non-toxic | Non-toxic | 42.3% | 29.9% | 56.2% |
| Cc1nccc2c3ccccc3n(CCCCCn3c4ccccc4c4ccnc(C)c43)c12 | 4.73 | < 3.70 | < 3.70 | < 3.70 | < 3.70 |  |  |  |  |  |  |  |  |  |  |
| Cc1nccc2c3ccccc3n(CCCCCCn3c4ccccc4c4ccnc(C)c43)c12 | 4.77 | 4.06 | 3.83 | 4.42 | 3.87 | 42.1% | 39.6% | 5.1% | Non-toxic | Non-toxic | Non-toxic | Non-toxic |  |  |  |
| Cc1nccc2c3ccccc3n(CCCCCCCn3c4ccccc4c4ccnc(C)c43)c12 | 4.01 | < 3.70 | 4.29 | < 3.70 | < 3.70 |  |  |  |  |  |  |  |  |  |  |
| Cc1nccc2c3ccccc3n(CCCCCCCCn3c4ccccc4c4ccnc(C)c43)c12 | < 3.70 | < 3.70 | < 3.70 | < 3.70 | < 3.70 |  |  |  |  |  |  |  |  |  |  |
| Cc1nccc2c3ccccc3n(CCCCCCCCCn3c4ccccc4c4ccnc(C)c43)c12 | 4.21 | < 3.70 | < 3.70 | 4.24 | < 3.70 |  |  |  |  |  |  |  |  |  |  |
| Cc1nccc2c3ccccc3n(CCCCCCCCCCn3c4ccccc4c4ccnc(C)c43)c12 | 5.07 | < 3.70 | 4.79 | < 3.70 | < 3.70 |  |  |  |  |  |  |  |  |  |  |
| CCOC(=O)c1cc2c3ccccc3n(CCCCCCn3c4ccccc4c4cc(C(=O)OCC)nc(C)c43)c2c(C)n1 | < 3.70 | < 3.70 | < 3.70 | < 3.70 | < 3.70 |  |  |  |  |  |  |  |  |  |  |
